Measured values: ChEMBL document CHEMBL5223075, “Discovery of thienothiazolocarboxamide analogues as novel anti-tubercular agent” (Bioorg Med Chem, 2020)
Values after ≈ are worked out from the molar mass of the structure shown. Active and inactive are the calls of the source. The calls are words filed in the database; no cut-off is given here.

Assays:
[1] = system: Mycobacterium tuberculosis; assay: Antitubercular activity against Mycobacterium tuberculosis H37Rv ATCC 27294 expressing the green fluorescence protein assessed as inhibition of bacterial growth by measuring GFP fluorescence incubated for 5 days by fluorescence based plate reader analysis; assay type: functional, organism-based; conditions: H37Rv ATCC 27294, 120 h
Method in brief: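 H37Rv-GFP was grown 14 days in 7H9/OADC/Tween/glycerol/hygromycin, washed, and seeded at ~3×10^6 CFU/mL. Compounds were given as 10-point 2-fold series starting at 20 or 1 µM, in 1% DMSO final. Plates ran 5 days at 37°C, 5% CO2, with rifampicin 1 µg/mL as positive control. GFP fluorescence was read and IC50 taken from a 4-parameter sigmoid fit.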

[2] = system: Mycobacterium tuberculosis; assay: Antitubercular activity against Mycobacterium tuberculosis H37Rv ATCC 27294 expressing the green fluorescence protein infected in mouse RAW264.7 cells assessed as inhibition of bacterial growth pre-infected with cell followed by compound addition and measured after 5 days by Hoechst 33342 staining based analysis; assay type: functional, organism-based; conditions: H37Rv ATCC 27294, RAW264.7, 120 h
Method in brief: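 RAW 264.7 cells, passages 2-9, were infected with washed H37Rv-GFP at MOI 20 for 2 h at 37°C with shaking. Cells were washed and plated at 20,000/well over 2-fold compound dilutions for 5 days. Nuclei were stained with 5 µM Hoechst (final) and 3 fields/well imaged. Four parameters (cell count, bacterial area, area per infected cell, infected-cell ratio) were each fitted by 4-parameter sigmoid, and the IC50s averaged.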

[3] = Solubility of the compound at pH 7.4; assay type: physicochemical; conditions: buffer
[4] = Solubility of the compound at pH 2.1; assay type: physicochemical; conditions: buffer
[5] = Metabolic stability in human liver microsome assessed as phase I mediated metabolite formation by measuring half-life; assay type: ADME; conditions: microsomes
[6] = Metabolic stability in mouse liver microsome assessed as phase I mediated metabolite formation by measuring half-life; assay type: ADME; conditions: microsomes
[7] = Metabolic stability in human liver microsome assessed as phase II mediated metabolite formation by measuring half-life; assay type: ADME; conditions: microsomes
[8] = Metabolic stability in mouse liver microsome assessed as phase II mediated metabolite formation by measuring half-life; assay type: ADME; conditions: microsomes
[9] = Stability in human plasma measured after 2 hrs; assay type: ADME, cell-free; conditions: read-out: Stability
[10] = Stability in mouse plasma measured after 2 hrs; assay type: ADME, cell-free; conditions: read-out: Stability
[11] = Protein binding in human plasma; assay type: ADME, cell-free; conditions: read-out: PPB (converted)
[12] = Protein binding in mouse plasma; assay type: ADME, cell-free; conditions: read-out: PPB (converted)
A549 = assay: Cytotoxicity against human A549 cells assessed as inhibition of cell growth; assay type: functional, cell-based
[13] = Cytotoxicity against HEK293 cells assessed as inhibition of cell growth; assay type: toxicity, cell-based; conditions: human
HepG2 = assay: Cytotoxicity against human HepG2 cells assessed as inhibition of cell growth; assay type: functional, cell-based
Jurkat = assay: Cytotoxicity against human Jurkat cells assessed as inhibition of cell growth; assay type: functional, cell-based
[14] = Genotoxicity in Salmonella typhimurium TA98 by Ames mutagenicity test; assay type: toxicity; conditions: salmonella enterica subsp. enterica serovar typhimurium
[15] = Genotoxicity in Salmonella typhimurium TA100 by Ames mutagenicity test; assay type: toxicity; conditions: salmonella enterica subsp. enterica serovar typhimurium
[16] = Genotoxicity in Salmonella typhimurium TA98 in the presence of S9 fraction by Ames mutagenicity test; assay type: toxicity, subcellular; conditions: salmonella enterica subsp. enterica serovar typhimurium
[17] = Genotoxicity in Salmonella typhimurium TA100 in the presence of S9 fraction by Ames mutagenicity test; assay type: toxicity, subcellular; conditions: salmonella enterica subsp. enterica serovar typhimurium
[18] = Half-life in BALB/c mouse at 2 mg/kg, iv by LC-MS analysis; assay type: ADME, organism-based; conditions: in vivo
Method in brief: (§1)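 Female BALB/c mice, 6-8 weeks old. Dosed i.v. at 2 or 3 mg/kg, or orally at 10 mg/kg. Vehicles varied by compound: DMSO/Captisol, DMSO/PEG400/SBE-b-CD, or DMSO/Cremophor EL/Captisol. Blood was held at 4°C within 1 h, then centrifuged at 3200 × g for 10 min at 4°C. Plasma was kept at 4°C, and compound levels were measured by LC-MS.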

[19] = Clearance in BALB/c mouse at 2 mg/kg, iv by LC-MS analysis; assay type: ADME, organism-based; conditions: in vivo; method in brief: as §1
[20] = Volume of distribution at steady state in BALB/c mouse at 2 mg/kg, iv by LC-MS analysis; assay type: ADME, organism-based; conditions: in vivo, read-out: Vdss; method in brief: as §1
[21] = Half-life in BALB/c mouse at 10 mg/kg, po by LC-MS analysis; assay type: ADME, organism-based; conditions: in vivo; method in brief: as §1
[22] = Cmax in BALB/c mouse at 10 mg/kg, po by LC-MS analysis; assay type: ADME, organism-based; set-up: dose 10 mg/kg, route po; conditions: in vivo; method in brief: as §1
[23] = AUClast in BALB/c mouse at 10 mg/kg, po by LC-MS analysis; assay type: ADME, organism-based; set-up: dose 10 mg/kg, route po; conditions: in vivo; method in brief: as §1
[24] = Oral bioavailability in BALB/c mouse at 10 mg/kg by LC-MS analysis; assay type: ADME, organism-based; conditions: in vivo; method in brief: as §1
[25] = Drug concentration in BALB/c mouse plasma at 10 mg/kg, po by LC-MS analysis; assay type: ADME, organism-based; conditions: in vivo; method in brief: as §1
[26] = Drug concentration in BALB/c mouse lung at 10 mg/kg, po by LC-MS analysis; assay type: ADME, organism-based; conditions: in vivo; method in brief: as §1
[27] = Ratio of drug concentration in lung to plasma in BALB/c mouse at 10 mg/kg, po by LC-MS analysis; assay type: ADME, organism-based; method in brief: as §1
[28] = Tmax in BALB/c mouse at 10 mg/kg, po by LC-MS analysis; assay type: ADME, organism-based; conditions: in vivo; method in brief: as §1
[29] = system: Mycobacterium tuberculosis; assay: Antibacterial activity against Mycobacterium tuberculosis H37Rv ATCC 27294 infected in BALB/c mouse assessed as reduction in bacterial load in lungs at 25 to 100 mg/kg, po administered five times a week for 28 days; assay type: functional, organism-based; conditions: dose 25-100 mg/kg, time 28.0 day
Method in brief: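 Female BALB/c mice, 6-8 weeks old, were infected intranasally with ~300-600 CFU H37Rv, 5 mice per group. Oral gavage began at day 21, 5 days/week for 4 weeks. Lungs were taken a day after the last dose, homogenized in PBS, serially diluted and plated in duplicate on 7H11-OADC agar for 2-5 weeks at 37°C. Detection limit ~2.3 logs. Bonferroni test against vehicle-treated mice.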

[30] = Stability in human plasma measured after 4 hrs; assay type: ADME, cell-free; conditions: read-out: Stability
[31] = Stability in mouse plasma measured after 4 hrs; assay type: ADME, cell-free; conditions: read-out: Stability

O=C(Nc1ccc(-c2ccc(C(F)(F)F)cn2)cc1)c1cc2sc(NCCN3CCOCC3)nc2s1 gave an IC50 [1] of 4.5 µM, an IC50 [2] of 0.21 µM and a solubility [3] of 9.8 µg/mL (≈ 18.4 µM). The solubility [4] was 44.3 µg/mL (≈ 83 µM).

In the case of Cc1nc2cc(NC(=O)c3cc4sc(N5CCC(C(=O)N(C)C)CC5)nc4s3)ccc2o1, the IC50 [1] is reported as 0.5 µM, the IC50 [2] is reported as 0.51 µM and the t1/2 [5] is reported as > 1 h. The t1/2 [6] was > 1 h, the solubility [3] was 1.2 µg/mL (≈ 2.56 µM) and the solubility [4] was 4 µg/mL (≈ 8.52 µM). For the same compound, the t1/2 [7] was 1.66 h, the t1/2 [8] was 2.07 h and the remaining at 2 h [9] was 86.1%. For the same compound, the remaining at 2 h [10] was 95.7%, the fraction unbound [11] was 0.049 and the fraction unbound [12] was 0.036. The IC50 (A549) was > 50 µM, the IC50 [13] was > 50 µM and the IC50 (HepG2) was > 50 µM. The IC50 (Jurkat) was > 50 µM, the Activity [14] was “Non-Toxic” and the Activity [15] was “Non-Toxic”. The Activity [16] was “Non-Toxic”, the Activity [17] was “Non-Toxic” and the half-life [18] was 0.92 h. For the same compound, the clearance [19] was 11.8 mL/min/kg, the Vd [20] was 0.701 L/kg and the half-life [21] was 0.99 h. It also gave a Cmax [22] of 7010 ng/mL, an AUC(0-t) [23] of 10000 ng·h/mL and a bioavailability [24] of 71.2%. For the same compound, the Cp [25] was 4400 ng/mL, the Ct [26] was 2986 ng/mL and the Kp [27] was 0.7. The Tmax [28] was 1 h and the Activity [29] was “inactive”.

In the case of O=C(Nc1ccc(-c2ccc(F)cc2)cn1)c1cc2sc(NCCN3CCOCC3)nc2s1, the IC50 [1] is reported as 4.7 µM, the IC50 [2] is reported as 0.36 µM and the solubility [3] is reported as 0.56 µg/mL (≈ 1.16 µM). It also gave a solubility [4] of 44.2 µg/mL (≈ 91.4 µM).

In the case of Cc1ccc(-c2ccc(NC(=O)c3cc4sc(NCCN5CCOCC5)nc4s3)cc2)nc1, the IC50 [1] is reported as 1.35 µM, the IC50 [2] is reported as 0.31 µM and the t1/2 [5] is reported as 0.348 h. The t1/2 [6] was 0.452 h, the solubility [3] was 1.3 µg/mL (≈ 2.71 µM) and the solubility [4] was 52.3 µg/mL (≈ 109 µM).

O=C(Nc1ccc(Cl)cc1)c1cc2sc(N3CCCCC3)nc2s1 gave an IC50 [1] of 1.1 µM and an IC50 [2] of 0.11 µM.

Work on COc1ccc(NC(=O)c2cc3sc(N4CCN(C)CC4)nc3s2)cc1 yielded an IC50 [1] of 1.3 µM and an IC50 [2] of 0.11 µM.

For Cc1nc2cc(NC(=O)c3cc4sc(N5CC(C)OC(C)C5)nc4s3)ccc2o1 (centres undefined), the IC50 [1] was 1.1 µM and the IC50 [2] was 0.25 µM.

For COc1ccc(NC(=O)c2cc3sc(N(C)C)nc3s2)cc1, the IC50 [1] was 1.6 µM and the IC50 [2] was 0.27 µM.

COc1ccc(NC(=O)c2cc3sc(N4CCCCC4)nc3s2)cc1 gave an IC50 [1] of 0.83 µM and an IC50 [2] of 0.17 µM.

O=C(Nc1ccc(-c2ccc(Cl)cn2)cc1)c1cc2sc(NCCN3CCOCC3)nc2s1 showed an IC50 [1] of 3.2 µM, an IC50 [2] of 0.21 µM and a solubility [3] of 0.2 µg/mL (≈ 0.4 µM). It also gave a solubility [4] of 43.4 µg/mL (≈ 86.8 µM).

For Cc1nc2cc(NC(=O)c3cc4sc(N5CCOCC5)nc4s3)ccc2o1, the IC50 [1] was 0.42 µM, the IC50 [2] was 0.2 µM and the t1/2 [5] was > 1 h. The t1/2 [6] was > 1 h, the solubility [3] was 0.82 µg/mL (≈ 2.05 µM) and the solubility [4] was 5.3 µg/mL (≈ 13.2 µM). The t1/2 [7] was > 1 h, the t1/2 [8] was > 1 h and the remaining at 4 h [30] was 86.8%. For the same compound, the remaining at 4 h [31] was 74.7%, the fraction unbound [11] was 0.012 and the fraction unbound [12] was 0.001. The half-life [18] was 0.33 h, the clearance [19] was 121 mL/min/kg and the Vd [20] was 0.626 L/kg. It also gave a Cmax [22] of 313 ng/mL.

Work on CO[C@H]1/C=C/O[C@@]2(C)Oc3c(C)c(O)c4c(O)c(c(/C=N/N5CCN(C)CC5)c(O)c4c3C2=O)NC(=O)/C(C)=C\C=C\[C@H](C)[C@H](O)[C@@H](C)[C@@H](O)[C@@H](C)[C@H](OC(C)=O)[C@@H]1C [RIFAMPIN] yielded an IC50 [1] of 0.01 µM and an IC50 [2] of 0.06 µM.

In the case of COc1ccc(N(C)C(=O)c2cc3sc(N4CCCCC4)nc3s2)cc1, the IC50 [1] is reported as > 20 µM and the IC50 [2] is reported as > 20 µM.

Cc1nc2cc(NC(=O)c3cc4sc(N(C)CCCO)nc4s3)ccc2o1 gave an IC50 [1] of 1 µM and an IC50 [2] of 0.7 µM.

In the case of COc1ccc(CNC(=O)c2cc3sc(N4CCCCC4)nc3s2)cc1, the IC50 [1] is reported as > 20 µM and the IC50 [2] is reported as > 20 µM.
